Assay results pooled from the literature.
Each line is one published result; the experiments were not run side by side.
Target: Serine/threonine-protein kinase PAK 1 (PAK1, Homo sapiens, UniProt Q13153)

| SMILES | test | setting | quantity | value |
| --- | --- | --- | --- | --- |
| Nc1ncnc2occ(-c3ccc(NC(=O)Nc4cc(C(F)(F)F)ccc4F)cc3)c12 | cell-free assay, inhibitor | 20 µM | remaining signal | 41% |
| O=C(Nc1cnn(-c2csc(C(=O)NC3COC3)c2)c1)Nc1ccccc1Cl | enzyme activity, inhibitor | 5 µM | remaining activity | 106% |
| Oc1ccc(-c2nc(-c3ccncc3)c(-c3ccc(F)cc3)[nH]2)cc1 | cell-free assay | 0.5 µM | remaining signal | 97.3% |
| CC(C)(C)c1nc(-c2cccc(NS(=O)(=O)c3c(F)cccc3F)c2F)c(-c2ccnc(N)n2)s1 | enzyme activity, inhibitor, radiometric | 1 µM | remaining activity | 91% |
| CN(C)C1CCN(CC#Cc2nn(C3CCCC3)c3nc(NCc4ccccc4)ncc23)C1 (centres unmarked) | enzyme activity, inhibitor, FRET | 10 µM | inhibition | 1% |
| CS(=O)(=O)N1CCCC(NC(=O)[C@H](CCC2CCCCC2)NC(=O)c2ccc(CNC(=O)c3cnc4ccccn34)cc2)C1 (some centres unmarked) | cell-free assay, competition with immobilised ligand | 0.1 µM | remaining binding | 82% |
| C=CC(=O)Nc1cc(Nc2nccc(Nc3cc(Cl)c(F)cc3C(C)(C)O)n2)c(OC)cc1N1CC[C@@H](N(C)C)C1 | enzyme activity, inhibitor | 1 µM | inhibition | -9% |
| Cc1ccc(Nc2nccc(N(C)c3ccc4c(C)n(C)nc4c3)n2)cc1S(N)(=O)=O | cell-free assay, inhibitor | 0.5 µM | remaining signal | 89.1% |
| Cc1cnc(NC2CCOCC2)nc1-n1cnc(C(=O)NC(CN)c2cc(F)cc(Cl)c2)c1 (centres unmarked) | enzyme activity, inhibitor, radiometric | 1 µM | remaining activity | 51% |
| COc1ccc2c(c1)O[C@@H](c1ccc(OC)c(OC)c1)C[C@H]2NC(=O)C1(c2ccc3c(c2)OC(F)(F)O3)CC1 | cell-free assay, competition with immobilised ligand | 1 µM | remaining binding | 89% |
| Cc1ccc(C(=O)Nc2ccc(CN3CCN(C)CC3)c(C(F)(F)F)c2)cc1C#Cc1cnc2cccnn12 | enzyme activity, inhibitor | 23.5 nM | remaining activity | 100% |
| Cc1ccc(NC(=O)c2ccc(C)c(C(F)(F)F)c2)cc1C#Cc1nn(C2CCC(O)CC2)c2ncnc(N)c12 (centres unmarked) | cell-free assay | 10 µM | remaining signal | 87% |
| CCOCCn1cc(C(=O)Nc2ccc(-n3nc(-c4cccnc4)cc3C(F)(F)F)cn2)ccc1=O | cell-free assay, competition with immobilised ligand | 1 µM | remaining binding | 96% |
| O=C1Nc2ccc(Cl)cc2C1=Cc1cc(Cl)c(O)c(Cl)c1 | cell-free assay | 0.5 µM | remaining signal | 97.2% |
| CS(=O)(=O)NCC[C@H](NC(=O)c1cncc2c1cnn2-c1ccc(F)cc1)c1ccnc(S(C)(=O)=O)c1 | cell-free assay, competition with immobilised ligand | 1 µM | remaining binding | 88% |
| COc1cc2ncnc(Nc3ccc(Oc4ccccc4)c(C)c3C)c2cc1OC | enzyme activity, inhibitor | 1 µM | inhibition | 5% |
| O=C1CCc2cc(Nc3cc(OC4CCOCC4)c([N+](=O)[O-])cc3Cl)ccc2N1 | cell-free assay, competition with immobilised ligand | 1 µM | remaining binding | 88% |
| CS(=O)(=O)Nc1cccc(-c2csc(NC(=O)CSc3nc4nccnc4c(=O)n3CCc3ccccc3)n2)c1 | enzyme activity, inhibitor | 10 µM | inhibition | -2% |
| CCOC(=O)c1cc2cc(-c3cc(C(=O)NCc4ccc(C(=O)O)cc4)nn3C)ccc2[nH]1 | cell-free assay, competition with immobilised ligand | 0.1 µM | remaining binding | 92% |
| Cc1cc(NC(=O)c2cccc3cc(-c4cccc5[nH]nc(N)c45)ccc23)ccc1F | enzyme activity, inhibitor | 0.1 µM | activity vs control | 94% |
